The values that follow come from ChEMBL document CHEMBL4680156, “Discovery of novel pyrido-pyrrolidine hybrid compounds as alpha-glucosidase inhibitors and alternative agent for control of type 1 diabetes” (Eur J Med Chem, 2020).

Structures are written as SMILES. Converted amounts (≈) assume the structure as drawn. The source made the active and inactive calls. The rule behind the calls is not given here.

As usually defined, the IC50 is the point on the concentration scale where inhibition reaches its midpoint. For orientation: logD means the decadic logarithm of the distribution of all forms, ionised or not, between an organic phase and buffer at a given pH. Higher therefore signals a more lipophilic compound. The half-life is how long it takes for the measured level to halve. As a reminder, the clearance is the rate of elimination divided by the concentration.

The target in series [1] is T1, Tissue alpha-L-fucosidase (Bos taurus, UniProt Q2KIM0).
T1 sequence (Q2KIM0 whole entry): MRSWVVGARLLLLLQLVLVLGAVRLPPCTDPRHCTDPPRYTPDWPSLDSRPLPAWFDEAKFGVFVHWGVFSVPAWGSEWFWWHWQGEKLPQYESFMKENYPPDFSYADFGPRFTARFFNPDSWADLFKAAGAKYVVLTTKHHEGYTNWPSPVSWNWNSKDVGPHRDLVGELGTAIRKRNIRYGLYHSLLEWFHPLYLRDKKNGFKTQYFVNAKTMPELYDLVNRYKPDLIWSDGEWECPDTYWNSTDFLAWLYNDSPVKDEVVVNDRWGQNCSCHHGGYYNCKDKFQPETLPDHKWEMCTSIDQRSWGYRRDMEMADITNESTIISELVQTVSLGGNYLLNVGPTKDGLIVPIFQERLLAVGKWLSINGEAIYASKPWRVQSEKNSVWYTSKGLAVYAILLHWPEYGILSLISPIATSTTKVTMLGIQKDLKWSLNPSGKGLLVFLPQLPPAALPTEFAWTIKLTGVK
The series can be described thus: Inhibition of bovine kidney alpha-fucosidase using […] as substrate incubated for 10 mins by spectrophotometric method.

The subject of series [2] is Saccharomyces cerevisiae. The series can be described thus: Binding affinity to Saccharomyces cerevisiae alpha-glucosidase assessed as decrease in fluorescence intensity at 6.25 to 25 ng/ml after 30 mins by spectrofluorometric method. As to conditions: dose 6.25-25 ng/ml. The procedure, abridged: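 Yeast α-glucosidase (1.5 U) was pretreated with compound at 6.25 and 25 ng/ml for 30 min at 37 °C. Intrinsic Trp fluorescence was excited at 295 nm and the emission (peak 330 nm) recorded at 298 K. Quenching was scored against free enzyme.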

In series [3] the test system is Saccharomyces cerevisiae. The series can be described thus: Binding affinity to Saccharomyces cerevisiae alpha-glucosidase assessed as protein with alpha-helical structure at 0.32 ug/ml by CD spectroscopic method (reference value: 5.3%). As to conditions: dose 0.32 µg/ml. The procedure, abridged:
(§1)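 Compound was added at different concentrations to yeast α-glucosidase (30 U/ml). CD spectra were taken with 3 accumulations (negative bands at 209 and 222 nm). α-Helix and β-sheet content were estimated with secondary-structure estimation software.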

Series [4] concerns Saccharomyces cerevisiae. The series can be described thus: Binding affinity to Saccharomyces cerevisiae alpha-glucosidase assessed as protein with alpha-helical structure at 0.64 ug/ml by CD spectroscopic method (reference value: 5.3%). The following applies: dose 0.64 µg/ml. The procedure, abridged: as §1
Series [5] in a line: Drug recovery in mouse plasma at 10 uM after 6 hrs by LC-MS/MS analysis. The series is classed as ADME, cell-free. The following applies: read-out: Drug recovery. The procedure, abridged: (§2)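 Equilibrium dialysis: plasma with compound at 10 μM final on one side, 100 mM sodium phosphate pH 7.4 on the other. Equilibrated at 37 ± 1 °C for 6 h with shaking at 500 rpm. Both sides were sampled, proteins precipitated with organic solvent, and supernatants analysed by LC-MS/MS.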

Series [6] is described as follows: Thermodynamic solubility of compound in phosphate buffer at 1 mg/ml at pH 7.4 after 24 hrs by HPLC analysis. The series is classed as physicochemical. The following applies: read-out: Therm_solubility. The procedure, abridged: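 1 mg compound incubated in 1 mL phosphate buffer saline (pH 7.4) for 24 h with vortexing at 500 rpm. Samples were then centrifuged and the supernatant injected into HPLC to quantify dissolved compound.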

Series [7] can be described thus: Octanol/aqueous buffer distribution coefficient, log D of compound after 1 hr by HPLC-UV analysis. The class given is physicochemical. The procedure, abridged:
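Compound was added to octanol and vortexed, then buffer was added. The mixture was shaken 1 h at room temperature, allowed to equilibrate 20 min and centrifuged at 4000 g for 30 min. Octanol and buffer layers were each quantified by HPLC-UV.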

The nature of series [8]: Permeability of compound at pH 7.4 after 4 hrs by GIT PAMPA method. The series is classed as ADME. As to conditions: read-out: permeability. The procedure, abridged:
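GIT PAMPA: compound in the donor plate at pH 7.4, with GIT-0 lipid coated on the acceptor membrane and sink buffer in the acceptor plate. Incubated 4 h; donor and acceptor aliquots were read by UV to give permeability.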
In general terms: The PAMPA barrier holds no transporters, so it reflects passive diffusion.

A short description of series [9]: Stability in mouse liver microsomes assessed as CYP450-mediated drug degradation by measuring proportion of compound metabolised at 1 uM up to 60 mins in presence of NADPH by LC-MS/MS analysis. The class given is ADME. The following applies: read-out: Drug degradation. The procedure, abridged: (§3)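 Liver microsomes (1.0 mg protein/mL) were incubated with compound at 1 μM; reactions were started with 1 mM NADPH. No-NADPH incubations (0 and 60 min) served as stability controls. Reactions were stopped at 0, 5, 15, 30 and 60 min with ice-cold acetonitrile containing internal standard, then centrifuged. Parent loss was tracked by LC-MS/MS.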
(In general: Liver microsomes are a subcellular fraction often used to study metabolism.)

Series [10] is described as follows: Stability in rat liver microsomes assessed as CYP450-mediated drug degradation by measuring proportion of compound metabolised at 1 uM up to 60 mins in presence of NADPH by LC-MS/MS analysis. The following applies: read-out: Drug degradation. The series is classed as ADME. The procedure, abridged:
as §3

Series [11] in a line: Half life in rat liver microsomes at 1 uM up to 60 mins in presence of NADPH by LC-MS/MS analysis. The series is classed as ADME, Microsome. The procedure, abridged: as §3
A short description of series [12]: Intrinsic clearance in rat liver microsomes at 1 uM up to 60 mins in presence of NADPH by LC-MS/MS analysis. The class given is ADME, Microsome. The following applies: 1 h. The procedure, abridged:
as §3

A short description of series [13]: Intrinsic clearance in human liver microsomes at 1 uM up to 60 mins in presence of NADPH by LC-MS/MS analysis. The class given is ADME, Microsome. The following applies: 1 h. The procedure, abridged: as §3
Series [14] can be described thus: Clearance in rat. The class given is ADME. The following applies: in vivo.
Series [15] can be described thus: Protein binding in rat plasma assessed as unbound fraction at 10 uM after 6 hrs by LC-MS/MS analysis. The series is classed as ADME, cell-free. The procedure, abridged:
as §2

Series [16] in a line: Protein binding in mouse plasma assessed as bound fraction at 10 uM after 6 hrs by LC-MS/MS analysis. The class given is ADME, cell-free. As to conditions: read-out: PPB (converted). The procedure, abridged:
as §2

Series [17] in a line: Protein binding in rat plasma assessed as bound fraction at 10 uM after 6 hrs by LC-MS/MS analysis. The class given is ADME, cell-free. As to conditions: read-out: PPB (converted). The procedure, abridged:
as §2

A short description of series [18]: Protein binding in human plasma assessed as bound fraction at 10 uM after 6 hrs by LC-MS/MS analysis. The series is classed as ADME, cell-free. The following applies: read-out: PPB (converted). The procedure, abridged:
as §2

Series [19] can be described thus: Drug recovery in rat plasma at 10 uM after 6 hrs by LC-MS/MS analysis. The class given is ADME, cell-free. The following applies: read-out: Drug recovery. The procedure, abridged: as §2
A short description of series [20]: Drug recovery in human plasma at 10 uM after 6 hrs by LC-MS/MS analysis. The series is classed as ADME, cell-free. As to conditions: read-out: Drug recovery. The procedure, abridged:
as §2

Series [21] concerns BRIN-BD11. The series can be described thus: Induction of rat BRIN-BD11 cell proliferation at 1 uM after 24 hrs by MTT assay. The class given is functional. The procedure, abridged:
(§4)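 BRIN-BD11 rat β-cells were seeded at 10^4 cells/well in RPMI and left overnight. They were exposed 24 h to compound at 100, 30, 10, 3, 1, 0.3 and 0.1 μM. MTT (5 mg/ml stock) was added for 90 min at 37 °C, formazan dissolved in DMSO, and absorbance read at 560 nm.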

A short description of series [22]: Cytotoxicity against rat BRIN-BD11 cells assessed as reduction in cell viability at >=10 uM after 24 hrs by MTT assay. The class given is cell-based. As to conditions: brin-bd11, 24 h. The procedure, abridged:
as §4
Background: Tetrazolium assays rely on reduction of a dye to a coloured formazan, in cell work by metabolically active cells.

Series [23] has as its system Rattus norvegicus. Briefly: Decrease in post prandial glucose level in type 1 diabetic Sprague-Dawley rat model at 60 mg/kg, po administered once daily for 28 days. As to conditions: time 28.0 day.

Turning to `CCOC(=O)c1ccc(-n2c(/C=C3\OC(=O)c4c3cc(C)[nH]c4=O)ccc2CO)cc1`, in series [1], the IC50 is 30.4 µM. Further, the outcome in series [2] and in series [21] was Active. Moreover, the Activity is 5.2% in series [3], 6.6% in series [4] and “Toxic” in [22]. The values for the remaining at 6 h, 10 µM in series [5], in [19] and in series [20] were 15%, 1.95% and 56.7%, respectively. The solubility thermodynamic at 24 h in [6] was determined as 0.1 µg/mL (≈ 0.238 µM). The same compound gave a logD at 1 h in series [7] of 2.4. Also, in series [8], the Papp at 4 h was 15 ×10⁻⁶ cm/s. Besides, the figures for the metabolised at 1 h, 1 µM in series [9] and in series [10] were 99% and 95.2%, respectively. In addition, in series [11], the half-life at 1 µM was 15 min. Further, the CLint in series [12] turned out to be 54.4 µL/min/mg; in [13], 54.8 µL/min/mg. This compound registered a clearance in series [14] of 35.2 mL/min/kg. The fraction unbound at 6 h, 10 µM is 0.0156 in series [15], 0.0899 in [16], 0.0156 in series [17] and 0.107 in series [18]. The inhibition entry in [23] is “inactive”.
